Data taken from ChEMBL document CHEMBL4732249, “Design, synthesis and biological evaluation of 2-aminoquinazolin-4(3H)-one derivatives as potential SARS-CoV-2 and MERS-CoV treatments” (Bioorg Med Chem Lett, 2021).

What was measured:
SARS-CoV-2 = assay: Antiviral activity against SARS-CoV-2 infected in African green monkey Vero cells assessed as inhibition of viral infection by measuring nucleocapsid protein level by immunofluorescence microscopic analysis; assay type: functional, organism-based; conditions: Severe acute respiratory syndrome coronavirus 2, Vero
Vero = assay: Cytotoxicity against African green monkey Vero cells assessed as reduction of cell viability by WST-1 assay; assay type: cell-based; conditions: chlorocebus sabaeus
[1] = Selective index, ratio of CC50 for African green monkey Vero cells to IC50 for SARS-CoV-2 infected in African green monkey Vero cells
[2] = system: Middle East respiratory syndrome-related coronavirus; assay: Antiviral activity against MERS-CoV infected in African green monkey Vero cells assessed as inhibition of viral infection by measuring reduction in spike protein level by immunofluorescence microscopic analysis; assay type: functional, organism-based
[3] = Selective index, ratio of CC50 for African green monkey Vero cells to IC50 for MERS-CoV infected in African green monkey Vero cells
[4] = Stability in mouse microsomes assessed as as parent compound remaining after 30 mins; assay type: ADME, Microsome; conditions: read-out: Stabilty
In short: (§1)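 Liver microsomes from human, mouse and rat were used. The read-out is percent of parent compound remaining after 30 min incubation.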

[5] = Stability in rat microsomes assessed as as parent compound remaining after 30 mins; assay type: ADME, Microsome; conditions: read-out: Stabilty; in short: as §1
[6] = Stability in human microsomes assessed as as parent compound remaining after 30 mins; assay type: ADME, Microsome; conditions: read-out: Stabilty; in short: as §1
HFL1 = assay: Cytotoxicity against human HFL-1 cells; assay type: cell-based
[7] = Cytotoxicity against CHO-K1 cells; assay type: cell-based, Cricetulus griseus; conditions: chinese hamster
[8] = Cytotoxicity against mouse NCTC clone 929 cells; assay type: cell-based
[9] = Cytotoxicity against mouse NIH3T3 cells; assay type: cell-based
hERG (KCNH2) = hERG (KCNH2) (Homo sapiens, UniProt Q12809); assay: Inhibition of human ERG at 10 uM relative to control
Chain of hERG (KCNH2) (Q12809 whole entry): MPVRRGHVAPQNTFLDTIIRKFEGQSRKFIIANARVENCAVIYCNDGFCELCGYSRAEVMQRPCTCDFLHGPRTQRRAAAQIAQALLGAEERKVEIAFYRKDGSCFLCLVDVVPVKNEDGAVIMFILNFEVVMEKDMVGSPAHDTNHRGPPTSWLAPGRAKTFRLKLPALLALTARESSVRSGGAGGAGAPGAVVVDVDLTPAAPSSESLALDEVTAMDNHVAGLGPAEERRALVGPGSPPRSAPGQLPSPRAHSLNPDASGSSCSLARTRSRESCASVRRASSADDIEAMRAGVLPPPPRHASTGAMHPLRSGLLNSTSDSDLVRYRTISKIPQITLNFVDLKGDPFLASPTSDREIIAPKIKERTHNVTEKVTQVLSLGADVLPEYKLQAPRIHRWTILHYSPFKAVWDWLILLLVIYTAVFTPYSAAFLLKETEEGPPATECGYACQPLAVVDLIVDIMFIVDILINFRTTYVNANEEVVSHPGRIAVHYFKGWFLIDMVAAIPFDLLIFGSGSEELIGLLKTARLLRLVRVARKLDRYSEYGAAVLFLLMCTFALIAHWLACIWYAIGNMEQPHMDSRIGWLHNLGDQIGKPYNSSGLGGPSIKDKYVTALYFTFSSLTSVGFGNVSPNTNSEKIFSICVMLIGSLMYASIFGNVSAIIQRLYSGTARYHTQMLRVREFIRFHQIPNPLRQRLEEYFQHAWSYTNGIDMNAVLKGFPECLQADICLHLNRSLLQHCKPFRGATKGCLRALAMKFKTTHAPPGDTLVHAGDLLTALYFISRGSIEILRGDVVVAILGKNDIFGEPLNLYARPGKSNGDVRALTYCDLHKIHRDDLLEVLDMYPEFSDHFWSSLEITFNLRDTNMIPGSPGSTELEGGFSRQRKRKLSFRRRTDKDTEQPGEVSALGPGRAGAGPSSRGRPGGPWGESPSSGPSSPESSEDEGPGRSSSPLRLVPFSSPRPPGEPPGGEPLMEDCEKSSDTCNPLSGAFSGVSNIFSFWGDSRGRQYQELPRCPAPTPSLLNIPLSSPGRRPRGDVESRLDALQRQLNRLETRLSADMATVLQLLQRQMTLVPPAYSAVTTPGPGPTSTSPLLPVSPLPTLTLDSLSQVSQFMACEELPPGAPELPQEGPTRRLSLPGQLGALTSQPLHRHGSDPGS

[10] = Protein binding in rat plasma at 5 uM; assay type: ADME, cell-free
CYP1A2 = molecular target: T1, CYP1A2 (Homo sapiens, UniProt P05177); assay: Inhibition of CYP1A2 (unknown origin) at 10 uM relative to control; assay type: ADME
T1 sequence (P05177 whole entry): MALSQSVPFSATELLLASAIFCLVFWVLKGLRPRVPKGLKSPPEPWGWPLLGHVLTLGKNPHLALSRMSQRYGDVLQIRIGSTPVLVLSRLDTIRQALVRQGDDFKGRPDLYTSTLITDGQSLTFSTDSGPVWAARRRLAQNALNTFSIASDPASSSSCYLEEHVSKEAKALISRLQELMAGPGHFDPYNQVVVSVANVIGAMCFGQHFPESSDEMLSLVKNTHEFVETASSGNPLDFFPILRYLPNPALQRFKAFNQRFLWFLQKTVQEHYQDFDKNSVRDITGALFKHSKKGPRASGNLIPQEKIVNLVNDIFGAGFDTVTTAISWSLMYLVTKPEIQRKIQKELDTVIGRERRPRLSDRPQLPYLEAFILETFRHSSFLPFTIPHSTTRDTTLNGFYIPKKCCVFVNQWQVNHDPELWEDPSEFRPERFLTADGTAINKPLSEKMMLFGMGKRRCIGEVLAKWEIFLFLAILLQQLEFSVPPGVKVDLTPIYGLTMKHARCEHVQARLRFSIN

CYP2C9 = CYP2C9 (Homo sapiens, UniProt P11712); assay: Inhibition of CYP2C9 (unknown origin) at 10 uM relative to control; assay type: ADME
Chain of CYP2C9 (P11712 whole entry): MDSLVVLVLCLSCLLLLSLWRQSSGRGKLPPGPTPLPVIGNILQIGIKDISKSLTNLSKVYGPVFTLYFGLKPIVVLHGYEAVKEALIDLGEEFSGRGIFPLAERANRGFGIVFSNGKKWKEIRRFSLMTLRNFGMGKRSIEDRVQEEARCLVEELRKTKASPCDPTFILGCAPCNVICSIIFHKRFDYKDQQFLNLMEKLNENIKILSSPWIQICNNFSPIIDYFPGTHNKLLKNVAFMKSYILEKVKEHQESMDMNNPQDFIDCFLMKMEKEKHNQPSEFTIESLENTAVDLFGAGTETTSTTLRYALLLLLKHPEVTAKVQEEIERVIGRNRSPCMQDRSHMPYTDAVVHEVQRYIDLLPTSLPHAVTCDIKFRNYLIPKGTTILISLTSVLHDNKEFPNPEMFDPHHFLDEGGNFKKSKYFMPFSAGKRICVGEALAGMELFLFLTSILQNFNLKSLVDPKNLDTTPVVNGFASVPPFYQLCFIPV

CYP2C19 = CYP2C19 (Homo sapiens, UniProt P33261); assay: Inhibition of CYP2C19 (unknown origin) at 10 uM relative to control; assay type: ADME
Chain of CYP2C19 (P33261 whole entry): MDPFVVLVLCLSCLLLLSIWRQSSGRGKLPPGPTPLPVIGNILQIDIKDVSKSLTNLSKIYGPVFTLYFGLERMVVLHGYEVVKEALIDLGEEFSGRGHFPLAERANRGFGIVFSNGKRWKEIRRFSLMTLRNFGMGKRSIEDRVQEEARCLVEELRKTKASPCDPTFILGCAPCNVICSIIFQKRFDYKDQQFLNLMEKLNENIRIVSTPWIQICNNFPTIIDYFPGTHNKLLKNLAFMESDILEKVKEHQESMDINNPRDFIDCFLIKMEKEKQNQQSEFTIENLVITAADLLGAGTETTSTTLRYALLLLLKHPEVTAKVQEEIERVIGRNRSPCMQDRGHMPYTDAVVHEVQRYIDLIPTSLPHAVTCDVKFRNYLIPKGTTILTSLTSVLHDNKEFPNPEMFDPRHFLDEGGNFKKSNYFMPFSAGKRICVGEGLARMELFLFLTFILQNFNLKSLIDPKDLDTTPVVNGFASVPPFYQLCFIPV

CYP2D6 = CYP2D6 (Homo sapiens, UniProt P10635); assay: Inhibition of CYP2D6 (unknown origin) at 10 uM relative to control; assay type: ADME
Chain of CYP2D6 (P10635 whole entry): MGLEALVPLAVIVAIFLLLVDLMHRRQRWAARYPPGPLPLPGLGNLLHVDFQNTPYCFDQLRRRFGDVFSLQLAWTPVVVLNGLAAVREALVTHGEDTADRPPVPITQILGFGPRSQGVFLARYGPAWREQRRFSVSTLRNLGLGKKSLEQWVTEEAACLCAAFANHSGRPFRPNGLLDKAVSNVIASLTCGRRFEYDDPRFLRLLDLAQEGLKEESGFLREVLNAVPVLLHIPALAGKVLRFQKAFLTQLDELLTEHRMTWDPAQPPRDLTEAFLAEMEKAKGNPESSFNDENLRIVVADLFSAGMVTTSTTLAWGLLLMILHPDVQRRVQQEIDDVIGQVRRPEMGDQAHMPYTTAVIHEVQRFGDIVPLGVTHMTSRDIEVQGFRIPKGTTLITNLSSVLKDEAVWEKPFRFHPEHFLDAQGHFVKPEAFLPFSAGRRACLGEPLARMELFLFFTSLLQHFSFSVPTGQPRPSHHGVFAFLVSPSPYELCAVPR

CYP3A4 = CYP3A4 (Homo sapiens, UniProt P08684); assay: Inhibition of CYP3A4 (unknown origin) at 10 uM relative to control; assay type: ADME
Chain of CYP3A4 (P08684 whole entry): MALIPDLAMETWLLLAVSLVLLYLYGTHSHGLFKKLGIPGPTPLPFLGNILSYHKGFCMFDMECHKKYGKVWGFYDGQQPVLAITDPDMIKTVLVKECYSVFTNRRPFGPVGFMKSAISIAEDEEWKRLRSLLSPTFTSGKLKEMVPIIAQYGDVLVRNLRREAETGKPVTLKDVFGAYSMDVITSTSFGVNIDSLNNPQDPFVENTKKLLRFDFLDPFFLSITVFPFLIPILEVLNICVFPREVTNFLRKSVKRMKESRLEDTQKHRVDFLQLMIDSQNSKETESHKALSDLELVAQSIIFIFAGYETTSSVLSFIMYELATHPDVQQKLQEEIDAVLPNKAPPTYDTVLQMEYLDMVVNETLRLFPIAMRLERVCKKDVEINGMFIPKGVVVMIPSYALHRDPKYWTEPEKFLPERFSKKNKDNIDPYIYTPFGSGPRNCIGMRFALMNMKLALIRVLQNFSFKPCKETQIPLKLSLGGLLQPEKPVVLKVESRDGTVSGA

[11] = Tmax in rat at 10 mg/kg, po; assay type: ADME, organism-based; conditions: in vivo
In short: (§2)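 Rats were dosed orally at 10 mg/kg. Values are the mean of experiments using three rats.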

[12] = Half life in rat at 10 mg/kg, po; assay type: ADME, organism-based; conditions: in vivo; in short: as §2
[13] = AUC in rat at 10 mg/kg, po; assay type: ADME, organism-based; parameters: dose 10 mg/kg; conditions: in vivo; in short: as §2
[14] = Oral bioavailability in rat at 10 mg/kg; assay type: ADME, organism-based; conditions: in vivo
In short: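 Rats received oral dosing at 10 mg/kg alongside intravenous dosing at 2 mg/kg. Values are the mean of experiments using three rats.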

[15] = Half life in rat at 5 mg/kg, iv; assay type: ADME, organism-based; conditions: in vivo
[16] = AUC in rat at 5 mg/kg, iv; assay type: ADME, organism-based; parameters: dose 5 mg/kg; conditions: in vivo
[17] = Clearance in rat at 5 mg/kg, iv; assay type: ADME, organism-based; conditions: in vivo
[18] = Volume of distribution at steady state in rat at 5 mg/kg, iv; assay type: ADME, organism-based; conditions: in vivo, read-out: Vdss

O=c1[nH]c(Nc2ccccc2F)nc2cc(Cl)ccc12
IC50 (SARS-CoV-2): > 25 µM
CC50 (Vero): > 25 µM
Ratio CC50/IC50 [1]: 1

O=c1[nH]c(Nc2cccc(O)c2)nc2cc(Cl)ccc12
IC50 (SARS-CoV-2): > 25 µM
CC50 (Vero): > 25 µM
Ratio CC50/IC50 [1]: 1

Cc1cc(C)c2nc(Nc3cc(Cl)cc(Cl)c3)[nH]c(=O)c2c1
IC50 (SARS-CoV-2): > 25 µM
CC50 (Vero): > 25 µM
Ratio CC50/IC50 [1]: 1

O=c1[nH]c(Nc2cc(Cl)cc(Cl)c2)nc2cc(O)ccc12
IC50 (SARS-CoV-2): > 25 µM
CC50 (Vero): > 25 µM
Ratio CC50/IC50 [1]: 1

Nc1ccc2c(=O)[nH]c(Nc3cc(Cl)cc(Cl)c3)nc2c1
IC50 (SARS-CoV-2): > 25 µM
CC50 (Vero): > 25 µM
Ratio CC50/IC50 [1]: 1

O=c1[nH]c(Nc2cc(F)cc(F)c2)nc2c(Cl)ccc(Cl)c12
IC50 (SARS-CoV-2): 0.33 µM
CC50 (Vero): > 25 µM
Ratio CC50/IC50 [1]: 76
IC50 [2]: 0.79 µM
Ratio CC50/IC50 [3]: 31

O=c1[nH]c(Nc2cccc(F)c2)nc2cc(Cl)ccc12
IC50 (SARS-CoV-2): 1.4 µM
CC50 (Vero): > 25 µM
Ratio CC50/IC50 [1]: 18

O=c1[nH]c(Nc2cc(Cl)cc(Cl)c2)nc2cccc(O)c12
IC50 (SARS-CoV-2): 0.15 µM
CC50 (Vero): > 25 µM
Ratio CC50/IC50 [1]: 168
IC50 [2]: 1.02 µM
remaining at 0.5 h [4]: 42%
remaining at 0.5 h [5]: 54%
remaining at 0.5 h [6]: 55%
CC50 (HFL1): 9.6 µM
CC50 [7]: 28 µM
CC50 [8]: 27 µM
CC50 [9]: 60 µM
inhibition at 10 µM (hERG (KCNH2)): 28%
PPB [10]: 97%
inhibition at 10 µM (CYP1A2): 65%
inhibition at 10 µM (CYP2C9): 34%
inhibition at 10 µM (CYP2C19): 12%
inhibition at 10 µM (CYP2D6): 46%
inhibition at 10 µM (CYP3A4): 65%
Tmax [11]: 1 h
half-life [12]: 42 h
AUC [13]: 1010 ng·h/mL
bioavailability [14]: 7.8%
half-life [15]: 9.2 h
AUC [16]: 6500 ng·h/mL
clearance [17]: 11.2 mL/min/kg
Vd [18]: 6.8 L/kg
Ratio CC50/IC50 [3]: 25

O=c1[nH]c(Nc2cc(O)cc(O)c2)nc2cc(Cl)ccc12
IC50 (SARS-CoV-2): > 25 µM
CC50 (Vero): > 25 µM
Ratio CC50/IC50 [1]: 1

O=c1[nH]c(Nc2cc(Cl)cc(Cl)c2)nc2cc(N3CCOCC3)ccc12
IC50 (SARS-CoV-2): > 25 µM
CC50 (Vero): > 25 µM
Ratio CC50/IC50 [1]: 1

O=c1[nH]c(N2CCCCC2)nc2cc(Cl)ccc12
IC50 (SARS-CoV-2): > 25 µM
CC50 (Vero): > 25 µM
Ratio CC50/IC50 [1]: 1

O=c1[nH]c(Nc2cc(F)cc(F)c2)nc2cc(O)ccc12
IC50 (SARS-CoV-2): > 25 µM
CC50 (Vero): > 25 µM
Ratio CC50/IC50 [1]: 1

O=c1[nH]c(Nc2cccc(C(F)(F)F)c2)nc2cc(Cl)ccc12
IC50 (SARS-CoV-2): 0.68 µM
CC50 (Vero): > 25 µM
Ratio CC50/IC50 [1]: 37

COc1cccc2nc(Nc3cc(Cl)cc(Cl)c3)[nH]c(=O)c12
IC50 (SARS-CoV-2): > 25 µM
CC50 (Vero): > 25 µM
Ratio CC50/IC50 [1]: 1

O=c1[nH]c(Nc2cc(Cl)cc(Cl)c2)nc2c(Cl)ccc(Cl)c12
IC50 (SARS-CoV-2): 0.35 µM
CC50 (Vero): > 25 µM
Ratio CC50/IC50 [1]: 71
IC50 [2]: 0.62 µM
Ratio CC50/IC50 [3]: 42

N#Cc1cccc(Nc2nc3cc(Cl)ccc3c(=O)[nH]2)c1
IC50 (SARS-CoV-2): 1.7 µM
CC50 (Vero): > 25 µM
Ratio CC50/IC50 [1]: 15

COc1cccc(Nc2nc3cc(Cl)ccc3c(=O)[nH]2)c1
IC50 (SARS-CoV-2): 11 µM
CC50 (Vero): > 25 µM
Ratio CC50/IC50 [1]: 2.3

Nc1ccc2c(=O)[nH]c(Nc3cc(F)cc(F)c3)nc2c1
IC50 (SARS-CoV-2): > 25 µM
CC50 (Vero): > 25 µM
Ratio CC50/IC50 [1]: 1

O=c1[nH]c(Nc2cc(Cl)cc(Cl)c2)nc2c(Cl)c(Cl)ccc12
IC50 (SARS-CoV-2): 0.24 µM
CC50 (Vero): > 25 µM
Ratio CC50/IC50 [1]: 103
IC50 [2]: 0.88 µM
Ratio CC50/IC50 [3]: 31
